Measured values gathered from unrelated publications.
Lines come from different studies, so protocols differ.
Target: Ephrin type-A receptor 8 (EPHA8, Homo sapiens, UniProt P29322)
Sequence (P29322 28-1005, as in one of the studies): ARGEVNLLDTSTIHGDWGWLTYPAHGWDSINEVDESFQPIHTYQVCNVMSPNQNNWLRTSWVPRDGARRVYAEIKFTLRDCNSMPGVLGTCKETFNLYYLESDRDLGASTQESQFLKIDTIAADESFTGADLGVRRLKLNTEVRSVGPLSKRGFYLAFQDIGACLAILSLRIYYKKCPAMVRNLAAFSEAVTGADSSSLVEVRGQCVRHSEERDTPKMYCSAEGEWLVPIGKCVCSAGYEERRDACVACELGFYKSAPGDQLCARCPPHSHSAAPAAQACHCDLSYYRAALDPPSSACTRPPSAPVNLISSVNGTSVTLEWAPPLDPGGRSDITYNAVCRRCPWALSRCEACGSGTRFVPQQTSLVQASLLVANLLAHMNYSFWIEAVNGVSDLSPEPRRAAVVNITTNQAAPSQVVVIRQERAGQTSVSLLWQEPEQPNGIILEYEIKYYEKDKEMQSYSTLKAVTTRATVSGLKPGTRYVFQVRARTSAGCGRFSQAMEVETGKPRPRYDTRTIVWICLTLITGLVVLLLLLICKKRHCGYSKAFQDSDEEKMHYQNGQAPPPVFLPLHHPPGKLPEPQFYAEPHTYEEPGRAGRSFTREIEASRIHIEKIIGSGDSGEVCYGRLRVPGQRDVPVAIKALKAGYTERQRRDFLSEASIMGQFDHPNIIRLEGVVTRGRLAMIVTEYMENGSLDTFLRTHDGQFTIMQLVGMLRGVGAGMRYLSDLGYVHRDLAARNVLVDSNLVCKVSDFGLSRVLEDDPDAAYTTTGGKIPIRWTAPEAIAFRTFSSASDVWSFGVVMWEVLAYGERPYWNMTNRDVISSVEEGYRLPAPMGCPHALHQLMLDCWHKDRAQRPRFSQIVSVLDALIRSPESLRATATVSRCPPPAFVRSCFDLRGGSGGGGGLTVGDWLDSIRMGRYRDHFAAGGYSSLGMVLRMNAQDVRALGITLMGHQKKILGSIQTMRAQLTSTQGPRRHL

SMILES | observed | mode | technique | tested at | measurement | result
Nc1ncc(-c2nc(N3CCOCC3)nc(N3CCOCC3)n2)c(C(F)F)n1 | cell-free assay |  | competition with immobilised ligand | 10 µM | remaining binding | 100%
COc1cc(Cl)c(C(=O)N[C@@H](CN[C@H]2CC[C@@H](N)CC2)Cc2ccc(C#N)cc2)cc1-c1ccc(CN[C@H](C)c2ccc(C)cc2)o1 | enzyme activity | inhibitor |  | 1 µM | remaining activity | 107%
Cn1cc(-c2cc(F)cc(N3CCn4c(cc5c4CCCC5)C3=O)c2CO)cc(Nc2ccc(N3CCN(C4COC4)CC3)cn2)c1=O | enzyme activity | inhibitor |  | 0.1 µM | inhibition | 8%
Cn1cncc1[C@](O)(COc1ccc(C#N)cc1-c1ccc(OC(F)(F)F)cc1)c1ccc(C#N)cc1 | cell-free assay |  | competition with immobilised ligand | 1 µM | remaining binding | 72%
Cc1nn(C)cc1-c1nc2c(N3CCN(Cc4ccc(Cl)cc4)CC3)c(Cl)cnc2[nH]1 | binding |  | competition with immobilised ligand | 1 µM | remaining binding | 100%
O=c1[nH]c2ccccc2n1C1CCN(Cc2ccc(-c3[nH]c4cc5ncnc5cc4nc3-c3ccccc3)cc2)CC1 | cell-free assay |  |  | 0.5 µM | remaining signal | 106%
Cn1cc(-c2cccc(N3CCc4c(sc5c4CC(C)(C)C5)C3=O)c2CO)cc(Nc2ccncn2)c1=O | enzyme activity | inhibitor |  | 1 µM | inhibition | 1%
CC(C)(C)c1cc(C=C(C#N)C#N)cc(Br)c1O | enzyme activity | inhibitor |  | 0.5 µM | remaining activity | 100%
COc1cc(Nc2ncc(F)c(Nc3ccc4c(n3)NC(=O)C(C)(C)O4)n2)cc(OC)c1OC | binding |  | competition with immobilised ligand | 10 µM | inhibition | 58%
N#CC1(c2ccccn2)CCN(Cc2cc(C(=O)O)c(=O)n3ccccc23)CC1 | cell-free assay |  | competition with immobilised ligand | 1 µM | remaining binding | 100%
COc1ncccc1-c1cnn2ccc(N3CCN(C(=O)OC(C)C)CC3)nc12 | binding |  | competition with immobilised ligand | 1 µM | remaining binding | 100%
